Key:
[1] = biological target: Ribosomal protein S6 kinase alpha-3 (Homo sapiens) (UniProt P51812); assay: Binding affinity to wild-type human partial length N-terminal RSK2 kinase domain 1 (M1 to D394 residues) expressed in mammalian expression system assessed as residual binding level at 1 uM by Kinomescan method relative to control
[2] = biological target: Dual specificity testis-specific protein kinase 1 (Homo sapiens) (UniProt Q15569); assay: Binding affinity to wild-type human full length TESK1 (R37 to S626 residues) expressed in bacterial expression system assessed as residual binding level at 1 uM by Kinomescan method relative to control
Outline: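 Single-concentration KINOMEscan (DiscoverX) binding screen at 1 μM against a panel of 468 purified kinases and mutants. The read-out is binding relative to control.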

[3] = biological target: Misshapen-like kinase 1 (Homo sapiens) (UniProt Q8N4C8); assay: Binding affinity to wild-type human partial length MINK (M1 to K312 residues) expressed in mammalian expression system assessed as residual binding level at 1 uM by Kinomescan method relative to control
Outline: (§1)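 Kinome-wide competition binding screen against a panel of 468 purified kinases/mutants, with the test compound at a single concentration of 1 μM. Read-out is the relative binding activity of each kinase in the presence of compound.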

[4] = biological target: Activated CDC42 kinase 1 (Homo sapiens) (UniProt Q07912); assay: Binding affinity to wild-type human partial length TNK2 (S159 to D474 residues) expressed in bacterial expression system assessed as residual binding level at 1 uM by Kinomescan method relative to control
[5] = biological target: Mitogen-activated protein kinase 6 (Homo sapiens) (UniProt Q16659); assay: Binding affinity to wild-type human partial length ERK3 (M1 to P413 residues) expressed in bacterial expression system assessed as residual binding level at 1 uM by Kinomescan method relative to control; outline: as §1
EOL1 = assay: Antiproliferative activity against human EOL-1 cells after 72 hrs by CellTiter-Glo or CCK-8 assay; assay type: functional; conditions: EOL1, 72 h
Outline: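 Cells in RPMI 1640 with 10% FBS at 37 °C, 5% CO2, seeded at 1–3 × 10^4 cells/mL with serial compound dilutions for 72 h. Viability read by CellTiter-Glo luminescence or CCK-8 absorbance (450/655 nm), normalized to DMSO control.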

[6] = biological target: Ephrin type-A receptor 5 (Homo sapiens) (UniProt P54756); assay: Binding affinity to wild-type human partial length EPHA5 (T627 to V930 residues) expressed in bacterial expression system assessed as residual binding level at 1 uM by Kinomescan method relative to control
[7] = biological target: Serine/threonine-protein kinase BRSK2 (Homo sapiens) (UniProt Q8IWQ3); assay: Binding affinity to wild-type human full length BRSK2 (M1 to L674 residues) expressed in bacterial expression system assessed as residual binding level at 1 uM by Kinomescan method relative to control
Outline: (§2)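 Single-concentration (1 μM) competition-binding screen run by KINOMEscan against a panel of 468 purified kinases and mutants. The read-out is the relative binding activity of the test compound to each kinase.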

[8] = biological target: Myosin light chain kinase 2, skeletal/cardiac muscle (Homo sapiens) (UniProt Q9H1R3); assay: Binding affinity to wild-type human partial length MYLK2 (D258 to K570 residues) expressed in bacterial expression system assessed as residual binding level at 1 uM by Kinomescan method relative to control
[9] = biological target: Muscle, skeletal receptor tyrosine-protein kinase (Homo sapiens) (UniProt O15146); assay: Binding affinity to wild-type human partial length MUSK (M553 to V869 residues) expressed in bacterial expression system assessed as residual binding level at 1 uM by Kinomescan method relative to control
[10] = biological target: Casein kinase I isoform delta (Homo sapiens) (UniProt P48730); assay: Binding affinity to wild-type human full length CSNK1D (M1 to K409 residues) expressed in bacterial expression system assessed as residual binding level at 1 uM by Kinomescan method relative to control; outline: as §2
[11] = biological target: Phosphatidylinositol 4,5-bisphosphate 3-kinase catalytic subunit beta isoform (Homo sapiens) (UniProt P42338); assay: Binding affinity to wild-type human partial length PIK3CB (P118 to S1070 residues) expressed in mammalian expression system assessed as residual binding level at 1 uM by Kinomescan method relative to control
[12] = biological target: Ephrin type-A receptor 2 (Homo sapiens) (UniProt P29317); assay: Binding affinity to wild-type human partial length EPHA2 (T593 to V891 residues) expressed in bacterial expression system assessed as residual binding level at 1 uM by Kinomescan method relative to control
[13] = biological target: Homeodomain-interacting protein kinase 3 (Homo sapiens) (UniProt Q9H422); assay: Binding affinity to wild-type human partial length HIPK3 (M153 to N562 residues) expressed in mammalian expression system assessed as residual binding level at 1 uM by Kinomescan method relative to control
[14] = Oral bioavailability in Sprague-Dawley rat at 10 mg/kg; assay type: ADME, organism-based; conditions: in vivo
Outline: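 Male Sprague-Dawley rats, 6–8 weeks old and fasted overnight, dosed IV at 1 mg/kg or PO at 10 mg/kg. Formulation was 5% DMSO/40% PEG400/55% saline (1 mg/mL). Jugular blood collected on heparin from 1 min to 8 h (IV) or 5 min to 24 h (PO). Plasma separated by centrifugation at 2–8 °C and stored at −80 °C.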

[15] = biological target: Activin receptor type-2B (Homo sapiens) (UniProt Q13705); assay: Binding affinity to wild-type human ACVR2B (H169 to D504 residues) expressed in bacterial expression system assessed as residual binding level at 1 uM by Kinomescan method relative to control
Outline: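 KINOMEscan competition binding against 468 purified kinases/mutants, test compound at 1 µM; residual binding relative to control.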

[16] = biological target: Serine/threonine-protein kinase pim-1 (Homo sapiens) (UniProt P11309); assay: Binding affinity to wild-type human partial length PIM1 (A15 to K313 residues) expressed in bacterial expression system assessed as residual binding level at 1 uM by Kinomescan method relative to control
[17] = tested on: Receptor-type tyrosine-protein kinase FLT3 (Homo sapiens), P36888 [UNDEFINED MUTATION]; assay: Binding affinity to human partial length FLT3 ITD mutant expressed in bacterial expression system assessed as residual binding level at 1 uM by Kinomescan method relative to control
Outline: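 Kinome-wide single-concentration binding screen (KINOMEscan) at 1 μM against a panel of 468 purified kinases and mutants. Read-out is relative binding of each kinase compared with control. Selectivity across the panel was summarised as an S(10) score.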

[18] = biological target: Homeodomain-interacting protein kinase 1 (Homo sapiens) (UniProt Q86Z02); assay: Binding affinity to wild-type human partial length HIPK1 (M146 to I555 residues) expressed in mammalian expression system assessed as residual binding level at 1 uM by Kinomescan method relative to control; outline: as §1
[19] = biological target: Hepatocyte growth factor receptor (Homo sapiens) (UniProt P08581); assay: Binding affinity to wild-type human partial length MET (D1010 to S1367 residues) expressed in bacterial expression system assessed as residual binding level at 1 uM by Kinomescan method relative to control

Q: What does the source list for `Cc1ccc(NC(=O)c2ccc(CN(CCN(C)C)C(=O)c3cccnc3)cc2)cc1Nc1nccc(-c2cccnc2)n1`?
A: Activity [1]: 100%; Activity [2]: 100%; Activity [3]: 75%; Activity [4]: 88%; Activity [5]: 94%; GI50 (EOL1): < 1 nM; Activity [6]: 86%; Activity [7]: 97%; Activity [8]: 100%; Activity [9]: 100%; Activity [10]: 95%; Activity [11]: 100%; Activity [12]: 100%; Activity [13]: 93%; bioavailability [14]: 1.96%; Activity [15]: 89%; Activity [16]: 98%; Activity [17]: 81%; Activity [18]: 79%; Activity [19]: 90%
